In ChEMBL document CHEMBL1127066, “Discovery and structure-activity relationship of a series of 1-carba-1-dethiacephems exhibiting activity against methicillin-resistant Staphylococcus aureus” (J Med Chem, 1993):
≈ marks a conversion by molar mass, not a printed value.

Tests used:
[1] = tested on: Haemophilus influenzae; assay: In vitro antimicrobial activity against Haemophilus influenzae C.L. strain; format: functional
[2] = tested on: Staphylococcus aureus; assay: In vitro evaluation of antimicrobial activity against heteroresistant Staphylococcus aureus ST 430 strain in trypticase soy broth; format: functional
[3] = tested on: Staphylococcus aureus; assay: In vitro evaluation of antimicrobial activity against 31 strains of heteroresistant Staphylococcus aureus in trypticase soy broth with 4% sodium chloride; format: functional
[4] = tested on: Pseudomonas aeruginosa; assay: In vitro antimicrobial activity against Pseudomonas X239 strain; format: functional
[5] = tested on: Staphylococcus aureus; assay: In vitro antimicrobial activity against Staphylococcus aureus X400 strain; format: functional
[6] = tested on: Escherichia coli; assay: In vitro evaluation of antimicrobial activity against Escherichia coli EC14 strain; format: functional
[7] = tested on: Staphylococcus epidermidis; assay: In vitro antimicrobial activity against Staphylococcus epidermidis 222 strain; format: functional
[8] = Maximum concentration determined in rats dosed intravenously with 20 mg/kg; format: ADME, organism-based; design: dose 20 mg/kg, route intravenous; conditions: rat, in vivo, iv
Outline: (§1)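 Male Sprague–Dawley rats (n = 4) were given 20 mg/kg iv in 0.9% saline through a jugular cannula, with serial plasma samples and cumulative urine collected over 6 h. Urine was collected into 0.1 M citrate, pH 6.5, and samples were stored at -70 °C. Drug was measured by agar well diffusion bioassay (E. coli ATCC4157 or M. luteus ATCC9241) against spiked standard curves. Half-life was 0.693/β from the terminal slope, and urinary recovery was % of dose.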

[9] = tested on: Pseudomonas aeruginosa; assay: Antimicrobial activity against Pseudomonas PS18 strain; format: functional
[10] = tested on: Rhesus monkey; assay: In vitro plasma protein binding was evaluated by using rhesus monkey at 20 ug/mL; format: ADME, Macaca mulatta
Outline: (§2)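 Binding was measured by ultrafiltration (Centrifree micropartition) in pooled plasma (ICR mouse, Sprague–Dawley rat, rhesus monkey or human) at a drug concentration of 20 μg/mL.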

[11] = Half-life determined in monkeys dosed intravenously with 30 mg/kg; format: ADME, organism-based; design: dose 30 mg/kg, route intravenous; conditions: simiiformes, in vivo, iv
Outline: (§3)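 Male rhesus monkeys (n = 4) received 30 mg/kg iv in 0.9% saline. Cephalic-vein plasma was sampled over 8 h, and 0–24 h cumulative urine was collected in metabolism cages into 0.1 M sodium citrate, pH 6.5. Antibacterial activity was quantified by agar well diffusion bioassay against plasma- or citrate-based standard curves. Half-life was 0.693/β from the terminal phase, and urinary recovery was % of administered dose.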

[12] = tested on: Staphylococcus aureus; assay: In vitro antimicrobial activity against Staphylococcus aureus S13E strain; format: functional
[13] = tested on: Staphylococcus aureus; assay: In vitro evaluation of antimicrobial activity against heteroresistant Staphylococcus aureus ST 430 strain in trypticase soy broth with 4% sodium chloride; format: functional
[14] = tested on: Staphylococcus epidermidis; assay: In vitro antimicrobial activity against Staphylococcus epidermidis 270 strain; format: functional
[15] = tested on: Streptococcus pneumoniae; assay: In vitro antimicrobial activity against Streptococcus pneumoniae PARK strain; format: functional
[16] = tested on: Klebsiella; assay: In vitro antimicrobial activity against Klebsiella X26 strain; format: functional
[17] = tested on: Enterobacter cloacae; assay: In vitro evaluation of antimicrobial activity against Enterobacter cloacae EB5 strain; format: functional
[18] = Maximum concentration determined in monkeys dosed intravenously with 30 mg/kg; format: ADME, organism-based; design: dose 30 mg/kg, route intravenous; conditions: simiiformes, in vivo, iv; outline: as §3
[19] = Half-life determined in rats dosed intravenously with 20 mg/kg; format: ADME, organism-based; design: dose 20 mg/kg, route intravenous; conditions: rat, in vivo, iv; outline: as §1
[20] = Percent urinary recovery (as total antibacterial activity) in monkeys dosed intravenously with 30 mg/kg; format: ADME, organism-based, Urine; design: dose 30 mg/kg, route intravenous; conditions: simiiformes, in vivo, iv; outline: as §3
[21] = species: Homo sapiens; assay: (§4) In vitro plasma protein binding was evaluated by using Human plasma at 20 ug/mL; format: ADME; outline: as §2
[22] = species: Rattus norvegicus; assay: (§5) In vitro plasma protein binding was evaluated using Sprauge-Dawley rat at 20 ug/mL; format: ADME; outline: as §2
[23] = species: Mus musculus; assay: In vitro plasma protein binding was evaluated using ICR mouse at 20 ug/mL; format: ADME; outline: as §2
[24] = tested on: Staphylococcus aureus; assay: In vitro antimicrobial activity against Staphylococcus aureus X1.1 strain; format: functional
[25] = tested on: Rattus norvegicus; assay: Percent urinary recovery (as total antibacterial activity) in rats dosed intravenously with 20 mg/kg; format: ADME, organism-based, Urine; design: dose 20 mg/kg, route intravenous; conditions: in vivo, iv; outline: as §1
[26] = tested on: Staphylococcus aureus; assay: Minimum inhibitory concentration against methicillin-resistant Staphylococcus aureus 430 (MRSA) in vitro using trypticase soy broth (TSB); format: functional
[27] = tested on: Staphylococcus aureus; assay: Minimum inhibitory concentration against heteroresistant strain of Staphylococcus aureus 430 in the absence of NaCl; format: functional
[28] = tested on: Staphylococcus aureus; assay: Minimum inhibitory concentration against heteroresistant strain of Staphylococcus aureus 430 in 4% of NaCl; format: functional
[29] = Tested against penicillin binding protein 2a (PBP2a) enzyme.
[30] = tested on: Staphylococcus aureus; assay: Minimum inhibitory concentration against methicillin-resistant Staphylococcus aureus 430 (MRSA) in vitro using trypticase soy broth (TSB) with 4% NaCl; format: functional
[31] = tested on: Staphylococcus aureus; assay: Minimum inhibitory concentration against homoresistant strain of Staphylococcus aureus 447 in the absence of NaCl; format: functional
[32] = tested on: Staphylococcus aureus; assay: Minimum inhibitory concentration against sensitive strain of Staphylococcus aureus 446 in the absence of NaCl; format: functional
[33] = tested on: Staphylococcus aureus; assay: Minimum inhibitory concentration against homoresistant strain of Staphylococcus aureus 447 in 4% of NaCl; format: functional
[34] = tested on: Staphylococcus aureus; assay: Minimum inhibitory concentration against sensitive strain of Staphylococcus aureus 446 in 4% of NaCl; format: functional
[35] = species: Rattus norvegicus; assay: as §5; format: functional; outline: as §2
[36] = species: Homo sapiens; assay: as §4; format: functional; outline: as §2

| SMILES | MIC [1] [µg/mL] | MIC [4] [µg/mL] | MIC [5] [µg/mL] | MIC [6] [µg/mL] | MIC [7] [µg/mL] | MIC [9] [µg/mL] | MIC [12] [µg/mL] | MIC [14] [µg/mL] | MIC [15] [µg/mL] | MIC [16] [µg/mL] | MIC [17] [µg/mL] | Bound [22] [%] | MIC [24] [µg/mL] | MIC [26] [µg/mL] | IC50 [29] [µg/mL] | MIC [30] [µg/mL] | other results |
| --- | --- | --- | --- | --- | --- | --- | --- | --- | --- | --- | --- | --- | --- | --- | --- | --- | --- |
| Nc1nc(/C(=N\OCCF)C(=O)N[C@@H]2C(=O)N3C(C(=O)[O-])=C(Sc4nc5cnccc5s4)CC[C@H]23)cs1.[Na+] | 0.03 | 32 | 4 | 0.06 | 0.5 | 32 | 0.5 | 2 | < 0.008 | 0.03 | 1 | 95 | 0.125 |  |  |  | MIC [2]: 0.5 µg/mL; MIC [3]: 2.6 µg/mL; Cmax [8]: 56.7 µg/mL; Bound [10]: 98.5%; half-life [11]: 58.4 min; MIC [13]: 1 µg/mL; Cmax [18]: 343 µg/mL; half-life [19]: 35.1 min; Recovery [20]: 46.8%; Bound [21]: 96.6%; Bound [23]: 88.5%; Recovery [25]: 37.2% |
| COc1cccc(OC)c1C(=O)N[C@@H]1C(=O)N2[C@@H]1SC(C)(C)[C@@H]2C(=O)O [METHICILLIN] | 4 (≈ 10.5 µM) | > 128 | 64 (≈ 168 µM) | > 128 | 4 (≈ 10.5 µM) | > 128 | 8 (≈ 21 µM) | 4 (≈ 10.5 µM) | 0.5 (≈ 1.31 µM) | 32 (≈ 84.1 µM) | > 128 |  | 2 (≈ 5.26 µM) | 8 (≈ 21 µM) | 456 (≈ 1200 µM) | 256 (≈ 673 µM) | MIC [27]: 8 µg/mL (≈ 21 µM); MIC [28]: 256 µg/mL (≈ 673 µM); MIC [31]: > 512 µg/mL; MIC [32]: 1 µg/mL (≈ 2.63 µM); MIC [33]: > 512 µg/mL; MIC [34]: 1 µg/mL (≈ 2.63 µM) |
| Nc1nc(/C(=N\OCCF)C(=O)N[C@@H]2C(=O)N3C(C(=O)[O-])=C(Sc4nncs4)CC[C@H]23)cs1.[Na+] | 0.015 | > 128 | 64 | 0.03 | 0.5 | 32 | 16 | 0.06 | < 0.008 | 0.015 | 0.5 | 63.1 | 0.125 |  |  |  | Bound [10]: 49.1%; Bound [21]: 36%; Bound [23]: 36.2% |
| Nc1nc(/C(=N\OCCF)C(=O)N[C@@H]2C(=O)N3C(C(=O)[O-])=C(Sc4nc5ccccc5s4)CC[C@H]23)cs1.[Na+] | 0.03 | 16 | 4 | 0.25 | 0.25 | 128 | 4 | 0.5 | < 0.008 | 0.03 | 1 |  | 0.125 | 0.5 | 3.5 | 1 |  |
| Nc1nc(/C(=N\OCCF)C(=O)N[C@@H]2C(=O)N3C(C(=O)[O-])=C(Sc4nc5ccc([N+](=O)[O-])cc5s4)CC[C@H]23)cs1.[Na+] | 0.03 | > 128 | 2 | 0.25 | 0.5 | 64 | 2 | 0.5 | < 0.008 | 0.06 | 1 | 98.3 | 0.06 | 0.5 | 0.85 | 1 | MIC [27]: 1 µg/mL; MIC [28]: 1 µg/mL; MIC [31]: 1.9 µg/mL; MIC [32]: 0.25 µg/mL; MIC [33]: 1.9 µg/mL; MIC [34]: 0.25 µg/mL; Bound [21]: > 99.2%; Bound [23]: 96.9% |
| CO/N=C(\C(=O)N[C@@H]1C(=O)N2C(C(=O)O)=C(CSc3nc(=O)c(O)nn3C)CS[C@H]12)c1csc(N)n1 [CEFTRIAXONE] |  |  |  |  |  |  |  |  |  |  |  |  |  |  |  |  | Bound [35]: 88.5%; Bound [36]: 94% |
| CCOc1ccc2ccccc2c1C(=O)N[C@@H]1C(=O)N2[C@@H]1SC(C)(C)[C@@H]2C(=O)O [NAFCILLIN] |  |  |  |  |  |  |  |  |  |  |  |  |  | 0.25 (≈ 0.603 µM) | 200 (≈ 483 µM) | 32 (≈ 77.2 µM) | MIC [27]: 1 µg/mL (≈ 2.41 µM); MIC [28]: 64 µg/mL (≈ 154 µM); MIC [31]: 128 µg/mL (≈ 309 µM); MIC [32]: 0.25 µg/mL (≈ 0.603 µM); MIC [33]: 128 µg/mL (≈ 309 µM); MIC [34]: 0.25 µg/mL (≈ 0.603 µM) |
| CO/N=C(\C(=O)N[C@@H]1C(=O)N2C(C(=O)O)=C(COC(C)=O)CS[C@H]12)c1csc(N)n1 [CEFOTAXIME] | 0.015 (≈ 0.0329 µM) | 8 (≈ 17.6 µM) | 64 (≈ 141 µM) | 0.03 (≈ 0.0659 µM) | 2 (≈ 4.39 µM) | 16 (≈ 35.1 µM) | 8 (≈ 17.6 µM) | 8 (≈ 17.6 µM) | 0.015 (≈ 0.0329 µM) | < 0.008 | 0.25 (≈ 0.549 µM) | 88.5 | 2 (≈ 4.39 µM) |  |  |  |  |
| CC(=O)c1sc(SC2=C(C(=O)[O-])N3C(=O)[C@@H](NC(=O)/C(=N/OCCF)c4csc(N)n4)[C@H]3CC2)nc1C.[Na+] | 0.06 | > 128 | 128 | 1 | 2 | > 128 | 32 | 8 | < 0.008 | 0.125 | 8 |  | 0.5 |  |  |  |  |
| Nc1nc(/C(=N\OCCF)C(=O)N[C@@H]2C(=O)N3C(C(=O)[O-])=C(Sc4nc5c(=O)[nH]c(=O)[nH]c5s4)CC[C@H]23)cs1.[Na+] | < 0.008 | > 128 | 128 | 0.06 | 2 | 64 | 16 | 8 | < 0.008 | 0.06 | 1 |  | 2 |  |  |  |  |
| Cn1nnnc1SC1=C(C(=O)[O-])N2C(=O)[C@@H](NC(=O)/C(=N/OCCF)c3csc(N)n3)[C@H]2CC1.[Na+] | 0.015 | 16 | > 128 | 0.06 | 2 | > 128 | 128 | 4 | 0.015 | < 0.008 | 0.5 |  | 0.5 |  |  |  |  |
| Nc1nc(/C(=N\OCCF)C(=O)N[C@@H]2C(=O)N3C(C(=O)[O-])=C(Sc4nc5cccnc5s4)CC[C@H]23)cs1.[Na+] | 0.03 | > 128 | 16 | 0.25 | 1 | 64 | 8 | 4 | < 0.008 | 0.03 | 2 |  | 0.25 |  |  |  |  |
| Nc1nc(/C(=N\OCCF)C(=O)N[C@@H]2C(=O)N3C(C(=O)[O-])=C(Sc4nc(C(=O)OCc5ccccc5)cs4)CC[C@H]23)cs1.[Na+] | 0.03 | 128 | 32 | 0.25 | 0.5 | 64 | 8 | 2 | < 0.008 | 0.015 | 2 |  | 0.25 |  |  |  |  |
